Results from publication PMC9166452 (International Journal of Nanomedicine, 2022).
Entries after “also recorded” stand apart in the source; their conditions may differ. Where a name gives a salt, the structure may show the parent alone.

Key:
[1] = In vivo toxicity; design: species or system BALB/c nude mice; conditions: after tumor resection surgery, oral
In short: (§1)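 MDA-MB-231 cells (1×10^6/mouse) were injected into the second right mammary gland of nude mice. Caliper volume was V = (a×b2)/2. At 80–100 mm3, tumors were resected under isoflurane, leaving 5–10% residual. Twenty mice were split into four arms (surgery plus PBS, blank TPGS micelles, free or micelle-loaded test compound), dosed orally at equal volume every two days on days 0–14. Tumor size and body weight were followed every two days to day 17. Organs, including jejunum and lungs, and tumors were then taken for histology.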

[2] = mice, oral administration; cited from earlier work
[3] = system: orthotopic TNBC (MDA-MB-231 cells); assay: Oral treatment combined with surgery on orthotopic TNBC in nude mice; assay type: in vivo, BALB/c nude mice; conditions: after tumor resection surgery
In short: as §1

[4] = system: subcutaneous xenografts of MDA-MB-231 cells; assay: Oral treatment of subcutaneous TNBC xenografts in nude mice; assay type: in vivo, BALB/c nude mice
In short: (§2)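 Female BALB/c nude mice (4 weeks old) received MDA-MB-231 cells (1×10^6/mouse) subcutaneously in the right thigh. At 50–100 mm3 they were randomised to PBS, free or micelle-loaded test compound, given 0.25 mg/kg by oral gavage every two days on days 0–14. Tumor size and body weight were taken every two days to day 17, then organs and tumors went to pathology/TUNEL. TIR was derived from mean tumor size, dosed vs control.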

[5] = In vivo toxicity; design: species or system BALB/c nude mice; conditions: 0.25 mg/kg oral
In short: as §2

[6] = oral, cited from earlier work
[7] = Bidirectional transport across Caco-2 cell monolayers; assay type: in vitro ADME; conditions: human, Caco-2
In short: (§3)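 Monolayers of Caco-2 cells were grown on 0.4-μm polycarbonate Transwell inserts (2×10^5 cells/well) and used only after passing a TEER check. Free or TPGS-micelle test compound (2 μg/mL) was added apically or basolaterally and incubated 4 h at 37°C. Receiver fluid was assayed by HPLC. Verapamil was co-incubated 4 h. AP→BL transport was also run at 4°C. Papp = (dQ/dt)/(A·C0); ER = Papp(BL→AP)/Papp(AP→BL).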

[8] = system: P-glycoprotein (P-gp); assay: as above; assay type: in vitro ADME; conditions: human, Caco-2, with verapamil 100 µM
In short: as §3

[9] = system: Caco-2 cell monolayers; assay: as above; assay type: in vitro ADME; conditions: AP→BL, 4°C
In short: as §3

[10] = In vitro release in simulated gastrointestinal fluids; assay type: physicochemical
[11] = patients with advanced solid tumors

Compound: O=C(CC1NCCCC1O)Cn1cnc2cc(Br)c(Cl)cc2c1=O (stereo not shown) [HF, Halofuginone hydrobromide]
- body weight change [1]: caused the loss of body weight; also recorded: significant loss of body weight
- histology of jejunum (H&E) [1]: jejunum bleeding; also recorded: jejunum congestion was found
- detection in plasma and red blood cells [2]: not detected in plasma and red blood cells
- persistence in kidneys, liver and lungs [2]: up to 48 hours
- expression of Bcl-2, Bax and Caspase-3 in tumor (immunohistochemistry) [3]: regulated by HF and HTPM treatment
- lung metastasis (H&E, visual inspection) [3]: normal histological features without any tumors
- tumor growth vs PBS- and FTPM-treated groups [3]: significant delay in tumor growth
- tumor necrosis (H&E staining) [3]: larger necrotic area than those from the PBS- and FTPM-treated groups
- tumor inhibition rate (TIR) ([3]; every two days on days 0–14): 43.57% ± 1.15
- tumor inhibition rate (TIR) ([4]; 0.25 mg/kg HF, oral gavage, every two days on days 0–14): 47.55% ± 1.32
- tumor size vs untreated mice ([4]; 0.25 mg/kg oral, 12 days after oral administration): significant reduction in tumor size
- tumor necrosis (H&E staining) ([4]; 0.25 mg/kg oral, tumor sections): larger necrotic area than those from the PBS group
- expression of Bcl-2, Bax and Caspase-3 in tumor (immunohistochemistry) ([4]; 0.25 mg/kg oral, tumor tissues): markedly upregulated the expression of Bax and Caspase-3, and downregulated the expression of Bcl-2
- histology of jejunum / bleeding (H&E) [5]: jejunum hemorrhage
- body weight change ([5]; every two days on days 0–14): caused the loss of body weight
- "acute" maximum tolerated dose (MTD) [6, 11]: 3.5 mg/day
- dose-limiting toxicities (DLT) [6, 11]: nausea, vomiting, and fatigue
- dose recommended for chronic administration in Phase II clinical studies [6]: 0.5 mg/day
- Papp A→B at 4 h, 2 μg/mL [7]: 4.73 ± 0.28 ×10⁻⁶ cm/s
- Papp B→A at 4 h, 2 μg/mL [7]: 8.72 ± 0.16 ×10⁻⁶ cm/s
- efflux ratio at 4 h, 2 μg/mL [7]: 1.84
- Papp A→B at 4 h, 2 μg/mL [8]: 6.25 ± 0.75 ×10⁻⁶ cm/s
- Papp B→A at 4 h, 2 μg/mL [8]: 5.9 ± 0.1 ×10⁻⁶ cm/s
- efflux ratio at 4 h, 2 μg/mL [8]: 0.94
- Papp at 4°C compared with 37°C [9]: lower than those at 37 °C
- cumulative release percentage (CRP) of HF ([10]; simulated gastric fluids, from 0 to 8 hours): 53.25%
- cumulative release percentage (CRP) of HF ([10]; simulated gastric fluids, from 8 to 12 hours): 19.6%
- cumulative release percentage (CRP) of HF ([10]; simulated gastric fluids, within 24 hours): 80.03%
- cumulative release percentage (CRP) of HF ([10]; simulated intestinal fluids, from 0 to 8 hours): 54.39%
- cumulative release percentage (CRP) of HF ([10]; simulated intestinal fluids, from 8 to 12 hours): 18.17%
- cumulative release percentage (CRP) of HF ([10]; simulated intestinal fluids, within 24 hours): 82.61%
